Paper PMC3585837 (Drugs in R&D, 2012)
“Also recorded” adds a separate entry of the source. Read-outs that look alike come from different tables or passages of the source.

Tests used:
[1] = test system: dopamine-β-hydroxylase (DβH); details: cited from earlier work
[2] = first- and second-generation DβH inhibitors; cited from earlier work
[3] = type: in vivo, human; details: for AUClast test/reference geometric means ratio (GMR) / AUC∞ test/reference geometric means ratio (GMR) / Cmax test/reference geometric means ratio (GMR): fed (test) vs fasting (reference), n = 12
[4] = cited from earlier work; for Increase of the extent of systemic exposure with dose / Linearity of pharmacokinetics: once-daily 25-600 mg for 10 days
[5] = rat; cited from earlier work
[6] = cited from earlier work
[7] = test system: dopamine-β-hydroxylase (DβH); details: cited from earlier work; remark: listed apart in the source
[8] = test system: dopamine or noradrenaline levels in the brain; details: in contrast to peripheral tissues; cited from earlier work
[9] = test system: Cynomolgus monkeys; details: cited from earlier work
[10] = test system: mice; details: cited from earlier work
[11] = test system: normotensive Wistar-Kyotos rats; details: cited from earlier work
[12] = test system: male cardiomyopathic hamsters (Bio TO-2 dilated strain); details: male cardiomyopathic hamsters (Bio TO-2 dilated strain) with advanced congestive heart failure; cited from earlier work
[13] = test system: dogs; details: cited from earlier work
[14] = 200 mg single dose, fasting condition; cited from earlier work
[15] = test system: rats; details: cited from earlier work
[16] = Tolerability in the food-effect study; type: in vivo, human
Outline: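 Randomized two-period crossover in 12 healthy men (18–45 y, BMI 19–28 kg/m2). Each received a single 200 mg oral dose (four 50 mg capsules, 240 mL water) after a high-fat, high-calorie breakfast or a 10 h fast; washout ≥14 days; confined until 72 h post-dose. Adverse events monitored throughout, recording onset, offset, severity, relatedness, action and outcome. Vital signs, physical examination, hematology and biochemistry at each admission.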

[17] = test system: spontaneously hypertensive rats; details: cited from earlier work
[18] = cited from earlier work; remark: listed apart in the source
[19] = first- and second-generation DβH inhibitors
[20] = 90% CI of GMR against the acceptance interval (80, 125)

For `CCN(CC)C(=S)S` [diethyldithiocarbamate], the “Potency as DβH inhibitor” value [1, 19] is listed as “low potency”, the “Selectivity for DβH” value [1, 19] is listed as “poor selectivity” and the Side effects [2] is listed as “toxic side effects”.
For `CCCCc1ccc(C(=O)O)nc1` [fusaric acid], the “Potency as DβH inhibitor” value [1, 19] is listed as “low potency”, the “Selectivity for DβH” value [1, 19] is listed as “poor selectivity” and the Side effects [2] is listed as “toxic side effects”.
With `CC(=O)NCCc1c[nH]c(=S)n1[C@H]1COc2c(F)cc(F)cc2C1` [BIA 5-961] the “Effect of food on AUC∞, AUClast and Cmax (systemic exposure) of the metabolite” value ([3]; etamicastat 200 mg administered in the presence of food vs fasting) was “significant decrease; also recorded: decreased”, the “AUClast test/reference geometric means ratio (GMR)” value ([3]; single oral etamicastat 200 mg) was 79.41% and the “AUC∞ test/reference geometric means ratio (GMR)” value ([3]; single oral etamicastat 200 mg) was 83.47%. The “Cmax test/reference geometric means ratio (GMR)” value ([3]; single oral etamicastat 200 mg) was 62.42%, the “Increase of the extent of systemic exposure with dose” value [4] was “approximately dose-proportional” and the Linearity of pharmacokinetics [4] was “linear pharmacokinetics”. For the same molecule, the “Occurrence as metabolite of etamicastat” value [5] was “major metabolic pathway”, the “AUC in NAT2 rapid acetylators compared with poor acetylators” value [6] was “markedly higher” and the “Activity of the metabolite” value [7] was “inactive”.
With `Cl.NCCc1c[nH]c(=S)n1[C@H]1COc2c(F)cc(F)cc2C1` [etamicastat, (R)-5-(2-aminoethyl)-1-(6,8-difluorochroman-3-yl)-1,3-dihydroimidazole-2-thione hydrochloride] the “Bioequivalence fed vs fasting for Cmax” value [3, 20] was “did not fit the claim of bioequivalence; also recorded: does not fit the claim of bioequivalence”, the “Bioequivalence fed vs fasting for extent of exposure (AUClast and AUC∞)” value [3, 20] was “fulfilled the claim of bioequivalence; also recorded: remained within the acceptance interval; also recorded: remained unchanged” and the “AUClast test/reference geometric means ratio (GMR)” value ([3]; single oral etamicastat 200 mg) was 93.59%. The “AUC∞ test/reference geometric means ratio (GMR)” value ([3]; single oral etamicastat 200 mg) was 96.47%, the “Cmax test/reference geometric means ratio (GMR)” value ([3]; single oral etamicastat 200 mg) was 72.27% and the “Effect of food on tmax” value ([3]; fed vs fasting, Wilcoxon signed rank test) was “prolonged; also recorded: significantly delayed; also recorded: significantly increased”. For the same molecule, the “Decrease of Cmax as a result of food intake” value ([3]; fed vs fasting, single oral etamicastat 200 mg) was 28%, the “Effect on dopamine or noradrenaline levels in the brain” value [8] was “does not affect” and the “No observed adverse effect level” value [9] was 20 mg/kg/day. For the same molecule, the “No observed adverse effect level” value [10] was 30 mg/kg/day, the Heart rate ([11]; Wistar-Kyotos rats) was “did not affect” and the “Systolic and diastolic blood pressure” value ([11]; normotensive Wistar-Kyotos rats) was “no changes”. For the same molecule, the Survival rates [12] was “increased survival rates”, the “Increase of the extent of systemic exposure with dose” value [4] was “approximately dose-proportional” and the Linearity of pharmacokinetics [4] was “linear pharmacokinetics”. The “Etamicastat dose recovered in urine in the form of etamicastat and BIA 5-961” value ([4]; once-daily dosing) was “Approximately 40%”, the “Time to attain steady-state plasma concentrations” value ([4]; once-daily dosing) was “up to 9 days” and the Tolerability ([4]; orally, doses up to 600mg once daily for 10 days, male healthy volunteers) was “appears to be well tolerated”. The “No observed adverse effect level” value [13] was 5 mg/kg/day, the “AUClast, arithmetic mean” value [14] was 2026 ng·h/mL and the “AUC∞, arithmetic mean” value [14] was 2230 ng·h/mL. For the same molecule, the “Cmax, arithmetic mean” value [14] was 202 ng/mL, the “t1/2, arithmetic mean” value [14] was 19.8 h and the “Effect of NAT1 phenotype on pharmacokinetics” value [6] was “no relevant effect”. The “No observed adverse effect level” value [15] was 30 mg/kg/day, the “Intensity of TEAEs” value ([16]; both periods) was “mild to moderate” and the “Serious adverse events or discontinuations due to adverse events” value ([16]; both periods) was “no serious adverse events or discontinuations due to adverse events”. The “Total number of treatment-emergent adverse events” value ([16]; both periods, single oral etamicastat 200 mg) was “six”, the “Abnormalities in vital signs, ECG or laboratory safety tests” value ([16]; during the study) was “no clinically significant abnormality; also recorded: No clinically relevant abnormalities” and the “Number of TEAEs” value ([16]; fed period (abdominal pain, asthenia, headache, intercostal pain)) was “four”. The “Proportion of subjects reporting treatment-emergent adverse events” value ([16]; of 12 subjects, single oral etamicastat 200 mg, both periods) was 33.3%, the Overall tolerability ([16]; single oral 200 mg, fasting and fed periods, healthy male subjects) was “well tolerated” and the Heart rate [17] was “did not affect”. The “Systolic and diastolic blood pressure” value [17] was “reduced”.
For `NCc1c[nH]c(=S)n1[C@H]1CCc2c(F)cc(F)cc2C1` [nepicastat], the “Crossing of the blood-brain barrier” value [18] is listed as “cross the blood-brain barrier” and the “Potency as DβH inhibitor” value ([1]; third-generation DβH inhibitor, compared with first and second generation) is listed as “much greater potency”.
In the case of `CCN(CC)C(=S)SSC(=S)N(CC)CC` [disulfiram], the “Potency as DβH inhibitor” value [1, 19] is given as “low potency”, the “Selectivity for DβH” value [1, 19] is given as “poor selectivity” and the Side effects [2] is given as “toxic side effects”.
